Laboratory results reported in ChEMBL document CHEMBL3860039, “Structure-Activity Relationship and Signaling of New Chimeric CXCR4 Agonists” (J Med Chem, 2016).

Experiments:
Format in all cases: cell-based
[1] = biological target: T1, C-X-C chemokine receptor type 4 (Homo sapiens, UniProt P61073); assay: Displacement of [125I]-CXCL12 from HA-tagged human recombinant CXCR4 expressed in HEK293 cells incubated for 1 hr by gamma-radiation counting analysis
[2] = biological target: T1, C-X-C chemokine receptor type 4; assay: Agonist activity at HA-tagged human CXCR4 receptor expressed in HEK293 cells co-transfected with Galphai1-91-RlucII, Gbeta1, and GFP10-G-gamma1 incubated for 7 mins by Galpha1 protein activation-based BRET assay
Outline: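 HEK293 cells (3 × 10^6 per 100 mm dish) co-transfected via polyethylenimine with HA-hCXCR4 plus Gαi1-91-RlucII, Gβ1, GFP10-Gγ1; replated at 24 h, 100 000 cells/well. At 48 h, washed in HBSS/0.1% BSA, exposed to ligand 10−12 to 10−5 M for 7 min, then coelenterazine-400A 5 μM final; BRET2 515/400 nm ratio. EC50 (Gαi dissociation) and Emax from three experiments in triplicate.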

[3] = biological target: T1, C-X-C chemokine receptor type 4; assay: Agonist activity at CXCR4 in human REH cells assessed as induction of chemotaxis incubated for 3 hrs by transwell migration assay
Outline: (§1)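 REH acute lymphoblastic B-cell leukaemia cells washed in RPMI; 100 000 cells in RPMI + 0.2% BSA seeded on top of 5 μm pore polycarbonate transwell, peptide dilutions in same medium in bottom chamber; 3 h, 37 °C, 5% CO2. Migrated cells in lower chamber counted by automated counter, expressed as % of seeded cells; peak = concentration giving maximal migration. Three experiments in triplicate.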

[4] = biological target: T1, C-X-C chemokine receptor type 4; assay: Agonist activity at CXCR4 in human REH cells assessed as optimal concentration causing maximum induction of chemotaxis incubated for 3 hrs by transwell migration assay; outline: as §1

T1 sequence (P61073 whole entry): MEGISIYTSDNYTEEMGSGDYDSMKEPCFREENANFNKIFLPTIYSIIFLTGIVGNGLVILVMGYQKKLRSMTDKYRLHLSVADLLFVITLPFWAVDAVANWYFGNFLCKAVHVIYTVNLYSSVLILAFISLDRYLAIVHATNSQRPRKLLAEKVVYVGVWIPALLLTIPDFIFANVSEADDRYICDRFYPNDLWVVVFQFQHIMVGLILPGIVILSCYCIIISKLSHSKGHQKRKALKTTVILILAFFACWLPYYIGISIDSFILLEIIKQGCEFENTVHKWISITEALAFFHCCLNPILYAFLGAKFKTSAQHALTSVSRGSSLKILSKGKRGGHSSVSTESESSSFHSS

| Compound | IC50 [1] [µM] | EC50 [2] [µM] | Emax [2] [%] | %max [3] [%] | Activity [4] [nM] |
| --- | --- | --- | --- | --- | --- |
| CC(C)C[C@H](NC(=O)[C@H](CO)NC(=O)[C@@H](NC(=O)[C@@H]1CCCN1C(=O)[C@@H](N)CCCCN)C(C)C)C(=O)N[C@@H](CO)C(=O)N[C@@H](Cc1ccc(C(=O)c2ccccc2)cc1)C(=O)N[C@@H](CCCNC(=N)N)C(=O)N[C@@H](CO)C(=O)N[C@@H](C)C(=O)NCCCC[C@H](NC(=O)[C@@H]1CSSC[C@H](NC(=O)[C@H](Cc2ccc3ccccc3c2)NC(=O)[C@H](CCCNC(=N)N)NC(=O)[C@@H](N)CCCNC(=N)N)C(=O)N[C@@H](Cc2ccc(O)cc2)C(=O)N[C@@H](CCCNC(=N)N)C(=O)N[C@@H](CCCCN)C(=O)N[C@H](CCCCN)C(=O)N2CCC[C@H]2C(=O)N[C@@H](Cc2ccc(O)cc2)C(=O)N[C@@H](CCCNC(=N)N)C(=O)N[C@@H](CCCNC(=N)N)C(=O)N1)C(=O)O | 0.034 | 0.076 | 90 | 69 | 10 |
| CC(C)C[C@H](NC(=O)[C@H](CO)NC(=O)[C@@H](NC(=O)[C@@H]1CCCN1C(=O)[C@@H](N)CCCCN)C(C)C)C(=O)N[C@@H](CO)C(=O)N[C@@H](Cc1ccc(O)cc1)C(=O)N[C@@H](CCCNC(=N)N)C(=O)N[C@@H](C)C(=O)N[C@@H](C)C(=O)NCCCC[C@H](NC(=O)[C@@H]1CSSC[C@H](NC(=O)[C@H](Cc2ccc3ccccc3c2)NC(=O)[C@H](CCCNC(=N)N)NC(=O)[C@@H](N)CCCNC(=N)N)C(=O)N[C@@H](Cc2ccc(O)cc2)C(=O)N[C@@H](CCCNC(=N)N)C(=O)N[C@@H](CCCCN)C(=O)N[C@H](CCCCN)C(=O)N2CCC[C@H]2C(=O)N[C@@H](Cc2ccc(O)cc2)C(=O)NC(CCCNC(=N)N)C(=O)N[C@@H](CCCNC(=N)N)C(=O)N1)C(=O)O (stereo not given in full) | 0.137 | 0.111 | 21 | 19 | 1000 |
| CC(C)C[C@H](NC(=O)[C@H](CO)NC(=O)[C@@H](NC(=O)[C@@H]1CCCN1C(=O)[C@@H](N)CCCCN)C(C)C)C(=O)N[C@@H](CO)C(=O)N[C@@H](Cc1ccc(O)cc1)C(=O)N[C@@H](CCCNC(=N)N)C(=O)N[C@@H](CO)C(=O)N[C@@H](C)C(=O)NCCCC[C@H](NC(=O)[C@@H]1CSSC[C@H](NC(=O)[C@H](Cc2ccc3ccccc3c2)NC(=O)[C@H](CCCNC(=N)N)NC(=O)[C@@H](N)CCCNC(=N)N)C(=O)N[C@@H](Cc2ccc(O)cc2)C(=O)N[C@@H](CCCNC(=N)N)C(=O)N[C@@H](CCCCN)C(=O)N[C@H](CCCCN)C(=O)N2CCC[C@H]2C(=O)N[C@@H](Cc2ccc(O)cc2)C(=O)N[C@@H](CCCNC(=N)N)C(=O)N[C@@H](CCCNC(=N)N)C(=O)N1)C(=O)O | 0.084 | 0.058 | 55 | 45 | 10 |
| CC(C)C[C@H](NC(=O)[C@H](CO)NC(=O)[C@@H](NC(=O)[C@@H]1CCCN1C(=O)[C@@H](N)CCCCN)C(C)C)C(=O)N[C@@H](CO)C(=O)N[C@@H](Cc1ccccc1)C(=O)N[C@@H](CCCNC(=N)N)C(=O)N[C@@H](CO)C(=O)N[C@@H](C)C(=O)NCCCC[C@H](NC(=O)[C@@H]1CSSC[C@H](NC(=O)[C@H](Cc2ccc3ccccc3c2)NC(=O)[C@H](CCCNC(=N)N)NC(=O)[C@@H](N)CCCNC(=N)N)C(=O)N[C@@H](Cc2ccc(O)cc2)C(=O)N[C@@H](CCCNC(=N)N)C(=O)N[C@@H](CCCCN)C(=O)N[C@H](CCCCN)C(=O)N2CCC[C@H]2C(=O)N[C@@H](Cc2ccc(O)cc2)C(=O)N[C@@H](CCCNC(=N)N)C(=O)N[C@@H](CCCNC(=N)N)C(=O)N1)C(=O)O | 0.069 | 0.065 | 41 | 16 | 10 |
| CC(C)C[C@H](NC(=O)[C@H](CO)NC(=O)[C@H](Cc1cc2cccc3ccc4cccc1c4c32)NC(=O)[C@@H]1CCCN1C(=O)[C@@H](N)CCCCN)C(=O)N[C@@H](CO)C(=O)N[C@@H](Cc1ccc(O)cc1)C(=O)N[C@@H](CCCNC(=N)N)C(=O)N[C@@H](CO)C(=O)N[C@@H](C)C(=O)NCCCC[C@H](NC(=O)[C@@H]1CSSC[C@H](NC(=O)[C@H](Cc2ccc3ccccc3c2)NC(=O)[C@H](CCCNC(=N)N)NC(=O)[C@@H](N)CCCNC(=N)N)C(=O)N[C@@H](Cc2ccc(O)cc2)C(=O)N[C@@H](CCCNC(=N)N)C(=O)N[C@@H](CCCCN)C(=O)N[C@H](CCCCN)C(=O)N2CCC[C@H]2C(=O)N[C@@H](Cc2ccc(O)cc2)C(=O)N[C@@H](CCCNC(=N)N)C(=O)N[C@@H](CCCNC(=N)N)C(=O)N1)C(=O)O | 0.09 | 0.074 | 47 | 45 | 100 |
| CC(C)C[C@H](NC(=O)[C@H](CO)NC(=O)[C@@H](NC(=O)[C@@H]1CCCN1C(=O)[C@@H](N)CCCCN)C(C)C)C(=O)N[C@@H](CO)C(=O)N[C@@H](Cc1ccc(N)cc1)C(=O)N[C@@H](CCCNC(=N)N)C(=O)N[C@@H](CO)C(=O)N[C@@H](C)C(=O)NCCCC[C@H](NC(=O)[C@@H]1CSSC[C@H](NC(=O)[C@H](Cc2ccc3ccccc3c2)NC(=O)[C@H](CCCNC(=N)N)NC(=O)[C@@H](N)CCCNC(=N)N)C(=O)N[C@@H](Cc2ccc(O)cc2)C(=O)N[C@@H](CCCNC(=N)N)C(=O)N[C@@H](CCCCN)C(=O)N[C@H](CCCCN)C(=O)N2CCC[C@H]2C(=O)N[C@@H](Cc2ccc(O)cc2)C(=O)N[C@@H](CCCNC(=N)N)C(=O)N[C@@H](CCCNC(=N)N)C(=O)N1)C(=O)O | 0.094 | 0.083 | 33 | 27 | 10 |
